Assay [1] is described as follows: S. cerevisiae growth inhibition in permissive medium (OD615), pilot counter-assay for S. cerevisiae lifespan shortening project, permissive growth control (AID 705;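 active = growth inhibition above 25% in both replicates, a cutoff set 3 SD above the mean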). To be noted: OD615, 24 h, at 10 µM, stronger effect = higher value. The procedure, abridged: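 Material: engineered DeaD yeast; compound dosing: one dose 10 µM, DMSO 0.25% final; measure: yeast growth inhibition indicated by reduced 24 h OD615; detection: OD615 turbidity read; incubation: cells pre-grown 4 h, then 24 h compound exposure, 30 °C humidified; medium: permissive synthetic complete medium with raffinose and galactose carbon sources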

A short description of assay [2]: S. cerevisiae growth inhibition in restrictive medium, OD615, pilot screen, restrictive growth control, yeast lifespan reduction project (AID 706;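 active = growth inhibition above a set limit, 3 SD over mean compound inhibition, in both replicates, cut at about 43% in these data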;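 also: modified DeaD lifespan yeast strain shifted to restrictive glucose medium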). The following applies: OD615, 48 h, at 10 µM, stronger effect = higher value. The procedure, abridged: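 material = engineered S. cerevisiae DeaD strain | medium = glucose-based CSMM-D restrictive medium | times = 4 h pre-incubation, 48 h exposure at 30 °C | technique = OD615 absorbance reading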

Assay [3] can be described thus: doxorubicin toxicity protection in MRP-1 cells – H69AR cells, CellTiter-Glo, duplicate, MRP-1 activator project, pilot screen (AID 807).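 Also: compound pretreatment 18-22 h then 72 h combined with doxorubicin; 0% = doxorubicin alone and 100% = vehicle without doxorubicin.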 To be noted: H69AR viability with doxorubicin, CellTiter-Glo luminescence; at 10 µM; stronger effect = higher value. In general terms: In ATP-based viability assays light output follows the ATP content of the culture.
Assay [4] can be described thus: viability of HCT116 without oncogenic beta-catenin – human colon tumor cells, pilot screen (AID 823;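 active = cell viability at or below a set limit in both duplicate runs, the limit being the all-compound median minus 4 SD, cut at about 23% in these data, passing the limit was not always enough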;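 also: 0% = wells killed by 20 µM Hyamine and 100% = untreated DMSO cell wells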). The following applies: HCT116 beta-catenin knockout viability, CellTiter-Glo, 60 h; at 10 µM; stronger effect = lower value.
A short description of assay [5]: viability of PTEN-null HCT116 cells – cell-based, HCT116 clonal line, CellTiter-Glo, pilot screen (AID 824;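 active = viability at or below 27.92% in each of two runs, the all-compound median minus 4 SD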;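 also: 0% = 20 µM Hyamine control and 100% = vehicle cell control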). The following applies: HCT116 PTEN-deleted viability, 60 h, at 10 µM, stronger effect = lower value.
The nature of assay [6]: RAM pathway blockade in budding yeast – dse1pr::URA3 reporter, 5-FOA selection, pilot screen (AID 869;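 active = inhibition over a set limit, the all-compound mean plus 3 SD, in both replicate runs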;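 also: 0% = DMSO wells with no growth and 100% = 10 µM 1-NA-PP1 with full growth; RAM network block rescues cells from 5-FOA so hits raise OD615 growth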). To be noted: S. cerevisiae dse1pr::URA3 5-FOA growth, OD615, 2 d; at 10 µM; stronger effect = higher value; strain carries analog-sensitive mutant Cbk1 kinase.
Assay [7] in a line: RAM signaling pathway blockade in yeast – S. cerevisiae, Pdr1DBD-CYC8 efflux-inhibited sensitized strain, primary screen (AID 1298;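 active = RAM network inhibition above 8.4% in each of two replicates, 3 SD over the compound average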;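 also: 0% = DMSO untreated cells without growth and 100% = 10 µM 1-NA-PP1 full growth; higher means more yeast growth rescued from 5-FOA killing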). To be noted: S. cerevisiae cbk1-as DSE1-URA3 strain, 5-FOA growth OD615, 2 d; at 50 µM; stronger effect = higher value.

A number with no mark means an inactive call. Inconclusive results are not listed. Calls of active or inactive are those of the source.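 The calls were made as follows, unless noted: active = viability increase at or above a cutoff of the median across tested compounds plus 3 SD (cut at about 8.5% in these data, passing the limit was not always enough); inconclusive = some gains above the cutoff, reason not given; inactive = the rest.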

A word on the viability: it is a read-out of living cells in per cent, often relative to untreated cells. The term inhibition denotes the relative decrease from the control value, in per cent. With `COC(=O)c1cccnc1-n1c(=O)c2cccnc2n(Cc2cccc(OC)c2)c1=O`, the growth inhibition in assay [1] is -13.7%; in assay [2], 4.94%. In addition, the viability increase in assay [3] is -3.24%. Moreover, the figures for the viability in assay [4] and in assay [5] were 101% and 92.7%, respectively. In addition, the inhibition in assay [6] was 0.47%. Also, the RAM network inhibition in assay [7] was -1.41%.
`Cc1ccc2c(c1)-c1c(cnn1CC(=O)N1CCCN(Cc3ccccc3F)C1)CO2`: the growth inhibition in assay [1] is -0.225%; in assay [2] it was -1.89%. Moreover, in assay [3], the viability increase was -2.83%. Moreover, the viability in assay [4] was 88.9%; in assay [5], 93.1%. Also, in assay [6], the inhibition was 1%. In addition, the RAM network inhibition in assay [7] was 1.9%.
For the compound `CCOc1cc(/C=N/n2cnnc2)ccc1OCC(=O)Nc1ccccc1OC`, the growth inhibition in assay [1] is 0.995%; in assay [2] it was 0.62%. Besides, the viability increase in assay [3] was -1.37%. Also, the viability is 101% in assay [4] and 95.7% in assay [5]. Also, the inhibition in assay [6] was 1.91%. For the same compound, the RAM network inhibition in assay [7] is 2.52%.
Consider `CCCC(=O)NC(C)c1nc2ccccc2n1CC` (centres undefined), for which the values for the growth inhibition in assay [1] and in assay [2] were -0.24% and 4.37%, respectively. In assay [3], the viability increase was 0.02%. Also, the viability in assay [4] was 97%; in assay [5], 94.4%. In assay [6], the inhibition is 0.97%. Moreover, the RAM network inhibition in assay [7] is 2.35%.
For `COc1cccc(-c2nc(CS(=O)CC(=O)O)c(C)o2)c1` (centres undefined), the results for the growth inhibition in assay [1] and in assay [2] were -1.73% and 2.52%, respectively. Also, in assay [3], the viability increase is -0.27%. In addition, the viability is 99.9% in assay [4] and 99.5% in assay [5]. Besides, in assay [6], the inhibition was 1.31%. Also, the RAM network inhibition in assay [7] is 4.89%.
Consider `COc1ccccc1N(CC(=O)Nc1c(C)cccc1C)S(C)(=O)=O`, for which the growth inhibition in assay [1] was -11.2%; in assay [2], -8.78%. In addition, the viability increase in assay [3] is -1.48%. Besides, the viability in assay [4] is 101%; in assay [5], 98.2%. Moreover, the inhibition in assay [6] was 0.715%. The RAM network inhibition in assay [7] was 3.12%.
Turning to `Cc1ccccc1CSc1nnc(-c2ccco2)n1Cc1ccco1`, the growth inhibition in assay [1] was 5.54%; in assay [2], 10.2%. Moreover, in assay [3], the viability increase is -4.14%. The viability in assay [4] was 82.6%; in assay [5], 82.4%. Moreover, the inhibition in assay [6] was 0.145%. Also, the RAM network inhibition in assay [7] is 0.99%.
Take `CCCn1c2ccccc2c2cc(C(=O)O)ccc21`: the growth inhibition in assay [1] is -20.7%; in assay [2], -6%. Also, the viability increase in assay [3] is -3.03%. In addition, the viability in assay [4] was 106%; in assay [5], 93.5%. Moreover, the inhibition in assay [6] was 1.95%. For the same compound, the RAM network inhibition in assay [7] is 2.82%.
Take `COc1ccc(OC)c(N(CC(=O)O)S(=O)(=O)c2ccc(OC)c(OC)c2)c1`: the figures for the growth inhibition in assay [1] and in assay [2] were -2.7% and -11.1%, respectively. The viability increase in assay [3] was -0.41%. The figures for the viability in assay [4] and in assay [5] were 98.9% and 94%, respectively. Also, in assay [6], the inhibition was 2.03%. Also, the RAM network inhibition in assay [7] is 4.23%.
Consider `Cc1ccc(Cc2c(C)nc3nc(SCC(=O)NCc4ccco4)nn3c2C)cc1`, for which the values for the growth inhibition in assay [1] and in assay [2] were 10.4% and 12.9%, respectively. Further, in assay [3], the viability increase is -6.46%. For the same compound, the viability in assay [4] was 13.2% (active); in assay [5] it was 10.9% (active). In addition, the inhibition in assay [6] was 0.455%. Moreover, the RAM network inhibition in assay [7] was 5.24%.
For `O=S(=O)(Nc1nnc(-c2ccccc2)s1)c1ccc(Cl)cc1`, the growth inhibition in assay [1] was 4.67%; in assay [2], 14.4%. For the same compound, the viability increase in assay [3] was -0.34%. The viability in assay [4] is 104%; in assay [5] it was 105%. For the same compound, in assay [6], the inhibition is 3.29%. Further, the RAM network inhibition in assay [7] was 1.95%.
As to `CC(Cc1ccccc1)N/C=C1/CC(=O)NC1=O` (centres undefined), the values for the growth inhibition in assay [1] and in assay [2] were -8.61% and 0.51%, respectively. Moreover, in assay [3], the viability increase was -1.53%. For the same compound, the viability in assay [4] and in assay [5] was 97% throughout. Further, in assay [6], the inhibition is 1.42%. The RAM network inhibition in assay [7] was 2.56%.
Turning to `CN1CCN(CCCNC(=O)c2cc3c(=O)n(C)c4ccccc4c3s2)CC1`, the growth inhibition is 0.78% in assay [1] and -4.68% in assay [2]. In addition, the viability increase in assay [3] is -7.62%. Besides, the viability was 53.1% in assay [4] and 45.6% in assay [5]. The inhibition in assay [6] was 0.835%. Moreover, the RAM network inhibition in assay [7] is 1.14%.
Turning to `Cc1ccc(CSc2nc3c(c(=O)[nH]c(=O)n3C)n2CCC(C)C)cc1`, the results for the growth inhibition in assay [1] and in assay [2] were -2.01% and -11.3%, respectively. Further, the viability increase in assay [3] is -7.6%. For the same compound, the viability in assay [4] was 53.1%; in assay [5], 51.2%. In addition, the inhibition in assay [6] is 4.83%. Also, the RAM network inhibition in assay [7] is 7.58%.
In the case of `COc1ccc(Nc2oc(COc3ccccc3F)nc2C#N)cc1`, the growth inhibition in assay [1] is -10.6%; in assay [2], 11.6%. Moreover, the viability increase in assay [3] was -7.35%. The viability in assay [4] is 51.3%; in assay [5], 53.3%. For the same compound, in assay [6], the inhibition was 2.25%. Further, in assay [7], the RAM network inhibition is 3.24%.
As for `COc1ccc(C2N(c3ccc(Cl)cc3)C(=O)C3CCCN32)cc1` (centres undefined), the growth inhibition in assay [1] was 1.46%; in assay [2], 0.035%. Besides, the viability increase in assay [3] is 0.55%. Further, the viability is 101% in assay [4] and 99.9% in assay [5]. In addition, the inhibition in assay [6] is 0.915%. Besides, the RAM network inhibition in assay [7] was 0.88%.
For the compound `Cc1cc(NC(=O)CSCc2nc(-c3cccc(Cl)c3)oc2C)no1`, the growth inhibition in assay [1] was -12.6%; in assay [2] it was -5.47%. Also, the viability increase in assay [3] is 1.25%. Also, the viability is 94.3% in assay [4] and 95.5% in assay [5]. In addition, the inhibition in assay [6] was 1.98%. The RAM network inhibition in assay [7] was 11.2%.
